Results taken from ChEMBL document CHEMBL5724801, “EUbOPEN Chemogenomics Library - Multiplex” (2024).
“And” between values parts separate entries of the source, which are not always exact repeats. Identical values can stand only once.

System: HEK-293T
Assay: Multiplex assay against HEK293T
Assay type: toxicity, cell-based
Conditions: human
Procedure, shortened: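 Phenotypes for tubulin, mitochondrial mass and membrane permeability are expressed as per cents of healthy-nucleus cells. Cells were stained live at seeding with Hoechst33342, BioTracker Green Microtubule Cytoskeleton Dye, MitoTracker Red and Annexin V Alexa Fluor 680, then imaged after compound addition on a CQ1 microscope at 37°C and 5% CO2. Machine-learning gating in CellPathfinder separated Hoechst high-intensity objects from normal cells, divided normal cells by nuclear state (healthy, pyknosed, fragmented) and divided pyknosed cells into mitotic or apoptotic.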

[1] = 12 h, 1 µM, compound concentration 1 uM
[2] = 12 h, 10 µM, compound concentration 10 uM
[3] = 24 h, 1 µM, compound concentration 1 uM
[4] = 24 h, 10 µM, compound concentration 10 uM
[5] = 48 h, 1 µM, compound concentration 1 uM
[6] = 48 h, 10 µM, compound concentration 10 uM

Oc1c(CN2CCN(c3ccccn3)CC2)cc(Cl)c2cccnc12
Population Apoptotic (%) [1]: 30% and 45%
Population Fragmented Nuclei (%) [1]: 6% and 5%
Population Healthy Nuclei (%) [1]: 83% and 80%
Population Hoechst High Intensity Objects (%) [1]: 7%
Population Membrane Permeable-Phenotype (%) [1]: 0%
Population Mitochondria Different-Phenotype (%) [1]: 44% and 59%
Population Mitotic Cells (%) [1]: 70% and 54%
Population Normal (%) [1]: 92%
Population Pyknosed Nuclei (%) [1]: 10% and 13%
Population Tubulin-Different-Phenotype (%) [1]: 34% and 20%
Total Cell Count [1]: 424 and 354
Population Apoptotic (%) [2]: 71% and 73%
Population Fragmented Nuclei (%) [2]: 16% and 18%
Population Healthy Nuclei (%) [2]: 64% and 69%
Population Hoechst High Intensity Objects (%) [2]: 11% and 6%
Population Membrane Permeable-Phenotype (%) [2]: 0%
Population Mitochondria Different-Phenotype (%) [2]: 64% and 70%
Population Mitotic Cells (%) [2]: 28% and 26%
Population Normal (%) [2]: 88% and 93%
Population Pyknosed Nuclei (%) [2]: 18% and 12%
Population Tubulin-Different-Phenotype (%) [2]: 20% and 32%
Total Cell Count [2]: 197 and 327
Population Apoptotic (%) [3]: 34% and 33%
Population Fragmented Nuclei (%) [3]: 6% and 7%
Population Healthy Nuclei (%) [3]: 84%
Population Hoechst High Intensity Objects (%) [3]: 3%
Population Membrane Permeable-Phenotype (%) [3]: 0%
Population Mitochondria Different-Phenotype (%) [3]: 22% and 40%
Population Mitotic Cells (%) [3]: 65% and 66%
Population Normal (%) [3]: 96%
Population Pyknosed Nuclei (%) [3]: 9% and 8%
Population Tubulin-Different-Phenotype (%) [3]: 23% and 13%
Total Cell Count [3]: 529 and 427
Population Apoptotic (%) [4]: 93% and 81%
Population Fragmented Nuclei (%) [4]: 18% and 21%
Population Healthy Nuclei (%) [4]: 65% and 63%
Population Hoechst High Intensity Objects (%) [4]: 13% and 7%
Population Membrane Permeable-Phenotype (%) [4]: 1%
Population Mitochondria Different-Phenotype (%) [4]: 65% and 78%
Population Mitotic Cells (%) [4]: 6% and 18%
Population Normal (%) [4]: 86% and 92%
Population Pyknosed Nuclei (%) [4]: 15%
Population Tubulin-Different-Phenotype (%) [4]: 19% and 34%
Total Cell Count [4]: 227 and 354
Population Apoptotic (%) [5]: 29% and 31%
Population Fragmented Nuclei (%) [5]: 12% and 10%
Population Healthy Nuclei (%) [5]: 80% and 83%
Population Hoechst High Intensity Objects (%) [5]: 3%
Population Membrane Permeable-Phenotype (%) [5]: 0%
Population Mitochondria Different-Phenotype (%) [5]: 22% and 17%
Population Mitotic Cells (%) [5]: 70% and 68%
Population Normal (%) [5]: 96%
Population Pyknosed Nuclei (%) [5]: 6% and 5%
Population Tubulin-Different-Phenotype (%) [5]: 16% and 10%
Total Cell Count [5]: 689 and 518
Population Apoptotic (%) [6]: 83% and 94%
Population Fragmented Nuclei (%) [6]: 23% and 28%
Population Healthy Nuclei (%) [6]: 44% and 49%
Population Hoechst High Intensity Objects (%) [6]: 25% and 14%
Population Membrane Permeable-Phenotype (%) [6]: 0%
Population Mitochondria Different-Phenotype (%) [6]: 60% and 81%
Population Normal (%) [6]: 74% and 85%
Population Pyknosed Nuclei (%) [6]: 31% and 22%
Population Tubulin-Different-Phenotype (%) [6]: 30% and 42%
Total Cell Count [6]: 204 and 295

Cc1cc(=O)n(C)c2cc(N3C(=O)CC[C@H](NS(=O)(=O)CC(C)C)[C@H]3c3ccc(Cl)cc3)ccc12
Population Apoptotic (%) [1]: 43% and 63%
Population Fragmented Nuclei (%) [1]: 7% and 6%
Population Healthy Nuclei (%) [1]: 83% and 78%
Population Hoechst High Intensity Objects (%) [1]: 8% and 6%
Population Membrane Permeable-Phenotype (%) [1]: 0%
Population Mitochondria Different-Phenotype (%) [1]: 41% and 53%
Population Mitotic Cells (%) [1]: 56% and 36%
Population Normal (%) [1]: 91% and 93%
Population Pyknosed Nuclei (%) [1]: 8% and 14%
Population Tubulin-Different-Phenotype (%) [1]: 32% and 14%
Total Cell Count [1]: 454 and 265
Population Apoptotic (%) [2]: 47% and 50%
Population Fragmented Nuclei (%) [2]: 4% and 6%
Population Healthy Nuclei (%) [2]: 70% and 66%
Population Hoechst High Intensity Objects (%) [2]: 11% and 16%
Population Membrane Permeable-Phenotype (%) [2]: 0%
Population Mitochondria Different-Phenotype (%) [2]: 75% and 86%
Population Mitotic Cells (%) [2]: 52% and 49%
Population Normal (%) [2]: 88% and 83%
Population Pyknosed Nuclei (%) [2]: 24% and 27%
Population Tubulin-Different-Phenotype (%) [2]: 81% and 66%
Total Cell Count [2]: 368 and 331
Population Apoptotic (%) [3]: 33% and 36%
Population Fragmented Nuclei (%) [3]: 9% and 4%
Population Healthy Nuclei (%) [3]: 81% and 82%
Population Hoechst High Intensity Objects (%) [3]: 4% and 5%
Population Membrane Permeable-Phenotype (%) [3]: 0% and 1%
Population Mitochondria Different-Phenotype (%) [3]: 25% and 42%
Population Mitotic Cells (%) [3]: 66% and 63%
Population Normal (%) [3]: 95% and 94%
Population Pyknosed Nuclei (%) [3]: 9% and 13%
Population Tubulin-Different-Phenotype (%) [3]: 19% and 17%
Total Cell Count [3]: 646 and 327
Population Apoptotic (%) [4]: 34% and 76%
Population Fragmented Nuclei (%) [4]: 7% and 8%
Population Healthy Nuclei (%) [4]: 72% and 67%
Population Hoechst High Intensity Objects (%) [4]: 9% and 22%
Population Membrane Permeable-Phenotype (%) [4]: 0%
Population Mitochondria Different-Phenotype (%) [4]: 67% and 85%
Population Mitotic Cells (%) [4]: 65% and 23%
Population Normal (%) [4]: 90% and 77%
Population Pyknosed Nuclei (%) [4]: 19% and 23%
Population Tubulin-Different-Phenotype (%) [4]: 67% and 71%
Total Cell Count [4]: 419 and 328
Population Apoptotic (%) [5]: 25% and 31%
Population Fragmented Nuclei (%) [5]: 14% and 11%
Population Healthy Nuclei (%) [5]: 78% and 79%
Population Hoechst High Intensity Objects (%) [5]: 3% and 7%
Population Membrane Permeable-Phenotype (%) [5]: 0%
Population Mitochondria Different-Phenotype (%) [5]: 17% and 20%
Population Mitotic Cells (%) [5]: 74% and 68%
Population Normal (%) [5]: 96% and 92%
Population Pyknosed Nuclei (%) [5]: 6% and 9%
Population Tubulin-Different-Phenotype (%) [5]: 15% and 17%
Total Cell Count [5]: 985 and 454
Population Apoptotic (%) [6]: 56% and 66%
Population Fragmented Nuclei (%) [6]: 12%
Population Healthy Nuclei (%) [6]: 77% and 67%
Population Hoechst High Intensity Objects (%) [6]: 10% and 19%
Population Membrane Permeable-Phenotype (%) [6]: 1% and 0%
Population Mitochondria Different-Phenotype (%) [6]: 67% and 76%
Population Mitotic Cells (%) [6]: 43% and 33%
Population Normal (%) [6]: 89% and 80%
Population Pyknosed Nuclei (%) [6]: 10% and 19%
Population Tubulin-Different-Phenotype (%) [6]: 58% and 56%
Total Cell Count [6]: 548 and 371
